From ChEMBL document CHEMBL1147940, “Differential receptor binding characteristics of consecutive phenylalanines in micro-opioid specific peptide ligand endomorphin-2” (Bioorg Med Chem, 2007)
pIC50: −log10 of the molar value. Residues, ends and D or L forms follow the SMILES beside them.

How the values were obtained:
Mu-type opioid receptor = Mu-type opioid receptor (Rattus norvegicus, UniProt P33535); assay: Displacement of [3H]DAGO from mu opioid receptor in rat brain membrane; format: cell membranes
Mu-type opioid receptor, sequence (P33535 whole entry): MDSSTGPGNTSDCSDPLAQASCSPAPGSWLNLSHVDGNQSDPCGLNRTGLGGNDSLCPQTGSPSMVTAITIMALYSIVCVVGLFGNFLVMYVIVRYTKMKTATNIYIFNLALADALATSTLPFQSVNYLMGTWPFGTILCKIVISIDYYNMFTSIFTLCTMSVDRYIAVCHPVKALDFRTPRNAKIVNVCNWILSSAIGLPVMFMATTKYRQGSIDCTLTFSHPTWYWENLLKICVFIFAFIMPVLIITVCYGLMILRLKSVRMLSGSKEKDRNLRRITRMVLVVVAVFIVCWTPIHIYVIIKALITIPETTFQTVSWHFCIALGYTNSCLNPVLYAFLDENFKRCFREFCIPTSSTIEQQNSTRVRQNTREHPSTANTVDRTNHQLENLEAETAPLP

[1] = target: Delta-type opioid receptor (Rattus norvegicus, UniProt P33533); assay: Displacement of [3H]deltorphin2 from delta opioid receptor in rat brain membrane; format: cell membranes
Delta-type opioid receptor, sequence (P33533 whole entry): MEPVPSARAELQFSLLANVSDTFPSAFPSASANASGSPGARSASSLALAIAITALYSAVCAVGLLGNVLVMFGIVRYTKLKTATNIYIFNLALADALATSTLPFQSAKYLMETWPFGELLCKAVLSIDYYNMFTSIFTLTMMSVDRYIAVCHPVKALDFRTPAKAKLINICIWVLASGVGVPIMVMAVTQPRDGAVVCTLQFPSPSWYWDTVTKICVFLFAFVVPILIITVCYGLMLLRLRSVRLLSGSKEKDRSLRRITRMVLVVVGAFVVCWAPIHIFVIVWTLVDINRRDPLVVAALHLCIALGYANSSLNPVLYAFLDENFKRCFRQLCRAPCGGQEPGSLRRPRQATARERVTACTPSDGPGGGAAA

[2] = target: Opioid receptors; mu & delta (Rattus norvegicus) (UniProt P33533+P33535); assay: Selectivity for rat mu opioid receptor over rat delta opioid; format: protein assay
Opioid receptors; mu & delta (Rattus norvegicus), sequence (P33533 whole entry, looked up): as the sequence (P33533 whole entry) above
Opioid receptors; mu & delta (Rattus norvegicus), sequence (P33535 whole entry, looked up): as the sequence (P33535 whole entry) above
Method in brief: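 Ratio of IC50 values from [3H]deltorphin II (delta) and [3H]DAGO (mu) displacement on rat brain membranes. Each used 0.25 nM tracer, 60 min incubation at room temperature in Tris-HCl pH 7.55 with 0.1% BSA and bacitracin, and filtration with scintillation counting.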

Compound	pIC50 (Mu-type opioid receptor)	pIC50 [1]	Ratio IC50 [2]
NCCCC[C@H](NC(=O)[C@H](Cc1ccccc1)NC(=O)[C@@H]1CCCN1C(=O)[C@@H](N)Cc1ccc(O)cc1)C(N)=O (H-YPFK-NH2)	6.39		
NC(=O)[C@H](Cc1ccccc1)NC(=O)[C@H](Cc1c[nH]cn1)NC(=O)[C@@H]1CCCN1C(=O)[C@@H](N)Cc1ccc(O)cc1 (H-YPHF-NH2)	5.35	< 3.00	
C[C@@H](NC(=O)[C@@H](N)Cc1ccc(O)cc1)C(=O)NCC(=O)N(C)[C@@H](Cc1ccccc1)C(=O)NCCO [DAMGO]		6.14	
C[C@H](NC(=O)[C@@H]1CCCN1C(=O)[C@@H](N)Cc1ccc(O)cc1)C(=O)N[C@@H](Cc1ccccc1)C(N)=O (H-YPAF-NH2)	5.42		
CC(C)[C@H](NC(=O)[C@H](Cc1ccccc1)NC(=O)[C@@H]1CCCN1C(=O)[C@@H](N)Cc1ccc(O)cc1)C(N)=O (H-YPFV-NH2)	7.12	< 3.00	
NC(=O)[C@H](Cc1ccccc1)NC(=O)[C@H](Cc1c(F)c(F)c(F)c(F)c1F)NC(=O)[C@@H]1CCCN1C(=O)[C@@H](N)Cc1ccc(O)cc1	7.93	4.93	1000
CC(C)C[C@H](NC(=O)[C@H](Cc1ccccc1)NC(=O)[C@@H]1CCCN1C(=O)[C@@H](N)Cc1ccc(O)cc1)C(N)=O (H-YPFL-NH2)	7.21	< 3.00	
CC(C)C[C@H](NC(=O)[C@@H]1CCCN1C(=O)[C@@H](N)Cc1ccc(O)cc1)C(=O)N[C@@H](Cc1ccccc1)C(N)=O (H-YPLF-NH2)	6.03	< 3.00	
C[C@H](NC(=O)[C@H](Cc1ccccc1)NC(=O)[C@@H]1CCCN1C(=O)[C@@H](N)Cc1ccc(O)cc1)C(N)=O (H-YPFA-NH2)	7.07		
NC(=O)[C@H](Cc1ccc(O)cc1)NC(=O)[C@H](Cc1ccccc1)NC(=O)[C@@H]1CCCN1C(=O)[C@@H](N)Cc1ccc(O)cc1 (H-YPFY-NH2)	7.21	4.26	5.2
NC(=O)[C@H](CC1CCCCC1)NC(=O)[C@H](Cc1ccccc1)NC(=O)[C@@H]1CCCN1C(=O)[C@@H](N)Cc1ccc(O)cc1 (HELM PEPTIDE1{Y.P.F.[Cha].[am]}$$$$V2.0)	6.04	4.94	21.3
NC(=O)[C@H](Cc1c[nH]cn1)NC(=O)[C@H](Cc1ccccc1)NC(=O)[C@@H]1CCCN1C(=O)[C@@H](N)Cc1ccc(O)cc1 (H-YPFH-NH2)	6.86	< 3.00	
NC(=O)[C@H](Cc1c(F)c(F)c(F)c(F)c1F)NC(=O)[C@H](Cc1ccccc1)NC(=O)[C@@H]1CCCN1C(=O)[C@@H](N)Cc1ccc(O)cc1	8.56	5.09	1000
CCCC[C@H](NC(=O)[C@H](Cc1ccccc1)NC(=O)[C@@H]1CCCN1C(=O)[C@@H](N)Cc1ccc(O)cc1)C(N)=O (HELM PEPTIDE1{Y.P.F.[Nle].[am]}$$$$V2.0)	7.47	< 3.00	
NC(=O)[C@H](Cc1c[nH]c2ccccc12)NC(=O)[C@H](Cc1ccccc1)NC(=O)[C@@H]1CCCN1C(=O)[C@@H](N)Cc1ccc(O)cc1 (H-YPFW-NH2)	7.06	< 3.00	
CCCC[C@H](NC(=O)[C@@H]1CCCN1C(=O)[C@@H](N)Cc1ccc(O)cc1)C(=O)N[C@@H](Cc1ccccc1)C(N)=O (HELM PEPTIDE1{Y.P.[Nle].F.[am]}$$$$V2.0)	6.64	4.82	66.1
CC(C)[C@H](NC(=O)[C@@H]1CCCN1C(=O)[C@@H](N)Cc1ccc(O)cc1)C(=O)N[C@@H](Cc1ccccc1)C(N)=O (H-YPVF-NH2)	5.58	< 3.00	
NC(=O)[C@H](Cc1ccccc1)NC(=O)[C@H](CC1CCCCC1)NC(=O)[C@@H]1CCCN1C(=O)[C@@H](N)Cc1ccc(O)cc1 (HELM PEPTIDE1{Y.P.[Cha].F.[am]}$$$$V2.0)	6.83	5.50	21.3
NC(=O)[C@H](Cc1ccccc1)NC(=O)[C@H](Cc1ccc(O)cc1)NC(=O)[C@@H]1CCCN1C(=O)[C@@H](N)Cc1ccc(O)cc1 (H-YPYF-NH2)	5.96	5.24	5.2
NCCCC[C@H](NC(=O)[C@@H]1CCCN1C(=O)[C@@H](N)Cc1ccc(O)cc1)C(=O)N[C@@H](Cc1ccccc1)C(N)=O (H-YPKF-NH2)	< 3.00		
